Test results published in ChEMBL document CHEMBL3352173, “Optimization of pyrrolamide topoisomerase II inhibitors toward identification of an antibacterial clinical candidate (AZD5099)” (J Med Chem, 2014).
Converted amounts (≈) assume the structure as drawn.

Columns and labels:
Haemophilus influenzae = assay: Antimicrobial activity against Haemophilus influenzae by broth microdilution/CLSI method; format: functional; settings: Haemophilus influenzae; read-out: MIC
DNA gyrase subunit B = DNA gyrase subunit B (Staphylococcus aureus, UniProt P0A0K8); assay: Inhibition of ATPase activity of Staphylococcus aureus GyrB
Chain of DNA gyrase subunit B (P0A0K8 whole entry): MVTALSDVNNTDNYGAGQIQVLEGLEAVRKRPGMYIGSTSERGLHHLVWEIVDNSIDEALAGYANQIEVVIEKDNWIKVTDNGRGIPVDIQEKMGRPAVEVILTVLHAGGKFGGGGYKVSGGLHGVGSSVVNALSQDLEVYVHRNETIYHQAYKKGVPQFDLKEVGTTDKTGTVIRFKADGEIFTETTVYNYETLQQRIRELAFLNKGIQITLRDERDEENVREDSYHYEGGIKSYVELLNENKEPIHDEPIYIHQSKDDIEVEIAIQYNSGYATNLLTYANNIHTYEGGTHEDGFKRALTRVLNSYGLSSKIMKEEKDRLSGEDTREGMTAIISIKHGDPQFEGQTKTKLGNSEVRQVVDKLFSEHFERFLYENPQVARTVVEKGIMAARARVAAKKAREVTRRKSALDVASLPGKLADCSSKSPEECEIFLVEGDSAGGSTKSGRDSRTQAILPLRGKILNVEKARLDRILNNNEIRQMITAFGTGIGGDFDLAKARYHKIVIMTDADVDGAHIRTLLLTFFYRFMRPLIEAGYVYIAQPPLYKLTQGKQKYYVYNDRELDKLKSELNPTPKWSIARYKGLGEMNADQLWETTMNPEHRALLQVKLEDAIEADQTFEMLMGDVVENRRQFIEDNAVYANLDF
Summary of the method: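 IC50 was determined against S. aureus GyrB in the routine screening assay. The enzyme concentration limits resolution below 10 nM.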

Streptococcus pneumoniae = assay: Antibacterial activity against Streptococcus pneumoniae by broth microdilution/CLSI method; format: functional; settings: Streptococcus pneumoniae; read-out: MIC
Streptococcus pyogenes = assay: Antimicrobial activity against Streptococcus pyogenes by broth microdilution/CLSI method; format: functional
Staphylococcus aureus [1] = assay: Antimicrobial activity against methicillin-sensitive Staphylococcus aureus by broth microdilution/CLSI method; format: functional; settings: Staphylococcus aureus; read-out: MIC
Staphylococcus aureus [2] = assay: Antimicrobial activity against methicillin, quinolone-resistant Staphylococcus aureus by broth microdilution/CLSI method; format: functional; settings: Staphylococcus aureus; read-out: MIC
Moraxella catarrhalis = assay: Antimicrobial activity against Moraxella catarrhalis by broth microdilution/CLSI method; format: functional; settings: Moraxella catarrhalis; read-out: MIC
Escherichia coli [3] = assay: Antimicrobial activity against wild-type Escherichia coli Eco523 by broth microdilution/CLSI method; format: functional; settings: Escherichia coli, Eco523; read-out: MIC
Escherichia coli [4] = assay: Antimicrobial activity against Escherichia coli tolC- by broth microdilution/CLSI method; format: functional; settings: Escherichia coli; read-out: MIC
[5] = Octanol-phosphate buffer distribution coefficient, log D of the compound at pH 7.4 by shake flask method; format: physicochemical
[6] = Percentage unbound in human plasma; format: ADME, cell-free
[7] = Ratio of MIC for methicillin, quinolone-resistant Staphylococcus aureus to fraction unbound in human plasma; format: ADME
[8] = Clearance in rat at 10 mg/kg, iv; format: ADME, organism-based; set-up: dose 10 mg/kg, route intravenous; settings: in vivo
[9] = Solubility of the compound; format: physicochemical

Compound: COc1cc(OC)nc(-c2nc(N3CC[C@@H](NC(=O)c4[nH]c(C)c(Cl)c4Cl)[C@@H](OC)C3)sc2C(=O)O)n1
- MIC (Haemophilus influenzae): 0.25 µg/mL (≈ 0.437 µM)
- IC50 (DNA gyrase subunit B): < 0.01 µM
- MIC (Streptococcus pneumoniae): 0.016 µg/mL (≈ 0.028 µM)
- MIC (Streptococcus pyogenes): 0.016 µg/mL (≈ 0.028 µM)
- MIC (Staphylococcus aureus [1]): 0.025 µg/mL (≈ 0.0437 µM)
- MIC (Staphylococcus aureus [2]): 0.05 µg/mL (≈ 0.0875 µM)
- MIC (Moraxella catarrhalis): 0.016 µg/mL (≈ 0.028 µM)
- MIC (Escherichia coli [3]): 32 µg/mL (≈ 56 µM)
- MIC (Escherichia coli [4]): 1 µg/mL (≈ 1.75 µM)
- logD [5]: 1.7
- fraction unbound [6]: 0.036
- Ratio [7]: 1.4
- clearance [8]: 6.3 mL/min/kg

Compound: CO[C@H]1CN(c2nc(-c3cncc(OCCN(C)C)n3)c(C(=O)O)s2)CC[C@H]1NC(=O)c1[nH]c(C)c(Cl)c1Cl
- MIC (Haemophilus influenzae): 0.23 µg/mL (≈ 0.384 µM)
- IC50 (DNA gyrase subunit B): < 0.01 µM
- MIC (Streptococcus pneumoniae): 0.011 µg/mL (≈ 0.0184 µM)
- MIC (Streptococcus pyogenes): 0.031 µg/mL (≈ 0.0518 µM)
- MIC (Staphylococcus aureus [1]): 0.13 µg/mL (≈ 0.217 µM)
- MIC (Staphylococcus aureus [2]): 0.19 µg/mL (≈ 0.317 µM)
- MIC (Escherichia coli [3]): 60 µg/mL (≈ 100 µM)
- MIC (Escherichia coli [4]): 0.23 µg/mL (≈ 0.384 µM)
- logD [5]: 0.8
- fraction unbound [6]: 0.037
- solubility [9]: 770 µM (≈ 461 µg/mL)
- Ratio [7]: 5.1
- clearance [8]: 9.6 mL/min/kg

Compound: CO[C@H]1CN(c2nc3cccc(C(=O)O)c3s2)CC[C@H]1NC(=O)c1[nH]c(C)c(Cl)c1Cl
- MIC (Haemophilus influenzae): 0.031 µg/mL (≈ 0.0641 µM)
- IC50 (DNA gyrase subunit B): < 0.01 µM
- MIC (Streptococcus pneumoniae): 0.032 µg/mL (≈ 0.0662 µM)
- MIC (Staphylococcus aureus [1]): 0.031 µg/mL (≈ 0.0641 µM)
- MIC (Staphylococcus aureus [2]): 0.031 µg/mL (≈ 0.0641 µM)
- MIC (Moraxella catarrhalis): < 0.001 µg/mL
- MIC (Escherichia coli [3]): 8 µg/mL (≈ 16.6 µM)
- MIC (Escherichia coli [4]): 0.25 µg/mL (≈ 0.517 µM)
- logD [5]: 1.7
- fraction unbound [6]: < 0.01
- solubility [9]: < 1 µM
- Ratio [7]: > 31
- clearance [8]: 60 mL/min/kg

Compound: COCn1ccnc1-c1nc(N2CC[C@@H](NC(=O)c3[nH]c(C)c(Cl)c3Cl)[C@@H](OC)C2)sc1C(=O)O
- MIC (Haemophilus influenzae): 0.5 µg/mL (≈ 0.92 µM)
- IC50 (DNA gyrase subunit B): < 0.01 µM
- MIC (Streptococcus pneumoniae): < 0.06 µg/mL
- MIC (Streptococcus pyogenes): < 0.06 µg/mL
- MIC (Staphylococcus aureus [1]): < 0.06 µg/mL
- MIC (Moraxella catarrhalis): < 0.06 µg/mL
- MIC (Escherichia coli [3]): 16 µg/mL (≈ 29.4 µM)
- MIC (Escherichia coli [4]): 0.25 µg/mL (≈ 0.46 µM)
- logD [5]: 0.24
- fraction unbound [6]: 0.071
- solubility [9]: 170 µM (≈ 92.4 µg/mL)
- Ratio [7]: < 0.9
- clearance [8]: 27 mL/min/kg

Compound: CO[C@H]1CN(c2nc(C(C)=O)c(C(=O)O)s2)CC[C@H]1NC(=O)c1[nH]c(C)c(Cl)c1Cl
- MIC (Haemophilus influenzae): 0.15 µg/mL (≈ 0.316 µM)
- IC50 (DNA gyrase subunit B): < 0.01 µM
- MIC (Streptococcus pneumoniae): 0.02 µg/mL (≈ 0.0421 µM)
- MIC (Streptococcus pyogenes): 0.02 µg/mL (≈ 0.0421 µM)
- MIC (Staphylococcus aureus [1]): 0.063 µg/mL (≈ 0.133 µM)
- MIC (Staphylococcus aureus [2]): 0.063 µg/mL (≈ 0.133 µM)
- MIC (Moraxella catarrhalis): 0.02 µg/mL (≈ 0.0421 µM)
- MIC (Escherichia coli [3]): 30 µg/mL (≈ 63.1 µM)
- MIC (Escherichia coli [4]): 0.26 µg/mL (≈ 0.547 µM)
- logD [5]: 0.36
- fraction unbound [6]: 0.019
- solubility [9]: 890 µM (≈ 423 µg/mL)
- Ratio [7]: 3.7
- clearance [8]: 9.3 mL/min/kg

Compound: CO[C@H]1CN(c2nc(-c3cn(C)cn3)c(C(=O)O)s2)CC[C@H]1NC(=O)c1[nH]c(C)c(Cl)c1Cl
- MIC (Haemophilus influenzae): 2 µg/mL (≈ 3.9 µM)
- IC50 (DNA gyrase subunit B): < 0.01 µM
- MIC (Streptococcus pneumoniae): < 0.06 µg/mL
- MIC (Streptococcus pyogenes): < 0.06 µg/mL
- MIC (Staphylococcus aureus [1]): 0.13 µg/mL (≈ 0.253 µM)
- MIC (Staphylococcus aureus [2]): 0.13 µg/mL (≈ 0.253 µM)
- MIC (Moraxella catarrhalis): < 0.06 µg/mL
- MIC (Escherichia coli [3]): 16 µg/mL (≈ 31.2 µM)
- MIC (Escherichia coli [4]): < 0.06 µg/mL
- logD [5]: 2.5
- fraction unbound [6]: 0.019
- solubility [9]: 3 µM (≈ 1.54 µg/mL)
- Ratio [7]: 6.8

Compound: CO[C@H]1CN(c2nc(C(=O)NC[C@H](C)OC)c(C(=O)O)s2)CC[C@H]1NC(=O)c1[nH]c(C)c(Cl)c1Cl
- MIC (Haemophilus influenzae): 0.13 µg/mL (≈ 0.237 µM)
- IC50 (DNA gyrase subunit B): < 0.01 µM
- MIC (Streptococcus pneumoniae): 0.016 µg/mL (≈ 0.0292 µM)
- MIC (Streptococcus pyogenes): < 0.008 µg/mL
- MIC (Staphylococcus aureus [1]): 0.031 µg/mL (≈ 0.0565 µM)
- MIC (Staphylococcus aureus [2]): 0.031 µg/mL (≈ 0.0565 µM)
- MIC (Moraxella catarrhalis): < 0.008 µg/mL
- MIC (Escherichia coli [3]): > 8 µg/mL
- MIC (Escherichia coli [4]): 0.5 µg/mL (≈ 0.912 µM)
- fraction unbound [6]: 0.027
- Ratio [7]: 1.1
- clearance [8]: 13 mL/min/kg

Compound: CO[C@H]1CN(c2nc(CN3CCOCC3)c(C(=O)O)s2)CC[C@H]1NC(=O)c1[nH]c(C)c(Cl)c1Cl (racemic)
- MIC (Haemophilus influenzae): 4 µg/mL (≈ 7.51 µM)
- IC50 (DNA gyrase subunit B): < 0.01 µM
- MIC (Streptococcus pneumoniae): 0.25 µg/mL (≈ 0.47 µM)
- MIC (Streptococcus pyogenes): 0.25 µg/mL (≈ 0.47 µM)
- MIC (Staphylococcus aureus [1]): 2 µg/mL (≈ 3.76 µM)
- MIC (Staphylococcus aureus [2]): 2 µg/mL (≈ 3.76 µM)
- MIC (Moraxella catarrhalis): 1 µg/mL (≈ 1.88 µM)
- MIC (Escherichia coli [3]): 0.13 µg/mL (≈ 0.244 µM)
- MIC (Escherichia coli [4]): > 8 µg/mL
- logD [5]: 1.4
- fraction unbound [6]: 0.057
- solubility [9]: > 1000 µM
- Ratio [7]: 35
- clearance [8]: 0.25 mL/min/kg

Compound: CO[C@H]1CN(c2nc(C(=O)NCC3(C)OCCO3)c(C(=O)O)s2)CC[C@H]1NC(=O)c1[nH]c(C)c(Cl)c1Cl
- MIC (Haemophilus influenzae): 0.11 µg/mL (≈ 0.191 µM)
- IC50 (DNA gyrase subunit B): < 0.01 µM
- MIC (Streptococcus pneumoniae): 0.016 µg/mL (≈ 0.0278 µM)
- MIC (Streptococcus pyogenes): 0.016 µg/mL (≈ 0.0278 µM)
- MIC (Staphylococcus aureus [1]): 0.063 µg/mL (≈ 0.109 µM)
- MIC (Staphylococcus aureus [2]): 0.084 µg/mL (≈ 0.146 µM)
- MIC (Moraxella catarrhalis): 0.016 µg/mL (≈ 0.0278 µM)
- MIC (Escherichia coli [3]): 11 µg/mL (≈ 19.1 µM)
- MIC (Escherichia coli [4]): 0.5 µg/mL (≈ 0.867 µM)
- logD [5]: 1
- fraction unbound [6]: 0.032
- solubility [9]: 620 µM (≈ 357 µg/mL)
- Ratio [7]: 2.6
- clearance [8]: 34 mL/min/kg

Compound: CO[C@H]1CN(c2nc(C(=O)NCCN3CCOCC3)c(C(=O)O)s2)CC[C@H]1NC(=O)c1[nH]c(C)c(Cl)c1Cl
- MIC (Haemophilus influenzae): 0.25 µg/mL (≈ 0.424 µM)
- IC50 (DNA gyrase subunit B): < 0.01 µM
- MIC (Streptococcus pneumoniae): 0.031 µg/mL (≈ 0.0526 µM)
- MIC (Streptococcus pyogenes): 0.031 µg/mL (≈ 0.0526 µM)
- MIC (Staphylococcus aureus [1]): 0.25 µg/mL (≈ 0.424 µM)
- MIC (Staphylococcus aureus [2]): 0.5 µg/mL (≈ 0.848 µM)
- MIC (Moraxella catarrhalis): 0.031 µg/mL (≈ 0.0526 µM)
- MIC (Escherichia coli [3]): > 8 µg/mL
- MIC (Escherichia coli [4]): 0.25 µg/mL (≈ 0.424 µM)
- logD [5]: 1
- fraction unbound [6]: 0.054
- solubility [9]: > 1000 µM
- Ratio [7]: 9.2
